Assay results from PubChem BioAssay AID624406 (The Scripps Research Institute Molecular Screening Center, 2012).
Activity calls are given as the source filed them.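 The calls were made as follows: active = inhibition of radioligand binding at or above 50% in any panel; inactive = inhibition below 50%.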

How the values were obtained:
Experiment in all cases: off-target binding at receptors and transporters, profiling panel, selectivity assay for HCV core dimerization inhibitor project, cell-based, radioligand binding, Ricerca panel (AID 624406)
[1] = molecular target: 5-hydroxytryptamine receptor 1A (Homo sapiens) (UniProt P08908); conditions: Serotonin (5-Hydroxytryptamine) 5-HT1A, at 10 µM, stronger effect = higher value
5-hydroxytryptamine receptor 1A (Homo sapiens), sequence (P08908 whole entry, looked up): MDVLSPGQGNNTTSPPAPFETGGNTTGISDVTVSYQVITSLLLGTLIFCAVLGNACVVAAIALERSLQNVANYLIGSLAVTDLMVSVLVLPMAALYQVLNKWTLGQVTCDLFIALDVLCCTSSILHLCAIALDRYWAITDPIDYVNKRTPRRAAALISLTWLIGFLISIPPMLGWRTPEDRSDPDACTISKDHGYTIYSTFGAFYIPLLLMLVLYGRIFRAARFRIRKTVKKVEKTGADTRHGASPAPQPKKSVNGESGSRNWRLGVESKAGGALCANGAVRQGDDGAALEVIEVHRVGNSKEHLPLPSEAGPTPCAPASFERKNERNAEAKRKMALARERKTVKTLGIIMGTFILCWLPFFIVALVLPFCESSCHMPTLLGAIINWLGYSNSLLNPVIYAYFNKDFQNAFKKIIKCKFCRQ
How it was run: (§1)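 read-out basis = % radioligand displacement, negatives meaning binding stimulation | benchmarks = reference standards included in every assay run | replicates = duplicates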

[2] = molecular target: 5-hydroxytryptamine receptor 2B (Homo sapiens) (UniProt P41595); conditions: Serotonin (5-Hydroxytryptamine) 5-HT2B, at 10 µM, stronger effect = higher value
5-hydroxytryptamine receptor 2B (Homo sapiens), sequence (P41595 whole entry, looked up): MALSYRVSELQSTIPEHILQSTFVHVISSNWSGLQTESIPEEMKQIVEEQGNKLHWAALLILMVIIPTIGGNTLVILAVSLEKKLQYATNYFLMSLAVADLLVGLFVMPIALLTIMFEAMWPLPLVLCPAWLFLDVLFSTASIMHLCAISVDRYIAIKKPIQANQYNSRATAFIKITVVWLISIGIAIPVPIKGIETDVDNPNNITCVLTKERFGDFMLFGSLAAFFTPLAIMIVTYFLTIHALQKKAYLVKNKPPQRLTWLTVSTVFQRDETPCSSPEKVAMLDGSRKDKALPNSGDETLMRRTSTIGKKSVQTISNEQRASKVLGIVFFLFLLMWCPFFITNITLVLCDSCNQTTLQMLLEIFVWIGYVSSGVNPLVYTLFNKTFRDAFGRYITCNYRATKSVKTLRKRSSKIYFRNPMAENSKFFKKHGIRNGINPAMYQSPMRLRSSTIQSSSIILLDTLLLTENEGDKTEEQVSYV
How it was run: as §1

[3] = tested on: Adenosine A1; conditions: at 10 µM, stronger effect = higher value
How it was run: as §1

[4] = tested on: Adenosine A2A; conditions: at 10 µM, stronger effect = higher value
How it was run: as §1

[5] = tested on: Adenosine A3; conditions: at 10 µM, stronger effect = higher value
How it was run: as §1

[6] = tested on: Adrenergic alpha1A; conditions: at 10 µM, stronger effect = higher value
How it was run: as §1

[7] = tested on: Adrenergic alpha1B; conditions: at 10 µM, stronger effect = higher value
How it was run: as §1

[8] = tested on: Adrenergic alpha1D; conditions: at 10 µM, stronger effect = higher value
How it was run: as §1

[9] = tested on: Adrenergic beta1; conditions: at 10 µM, stronger effect = higher value
How it was run: as §1

[10] = molecular target: Alpha-2A adrenergic receptor (Homo sapiens) (UniProt P08913); conditions: Adrenergic alpha2A, at 10 µM, stronger effect = higher value
Alpha-2A adrenergic receptor (Homo sapiens), sequence (P08913 whole entry, looked up): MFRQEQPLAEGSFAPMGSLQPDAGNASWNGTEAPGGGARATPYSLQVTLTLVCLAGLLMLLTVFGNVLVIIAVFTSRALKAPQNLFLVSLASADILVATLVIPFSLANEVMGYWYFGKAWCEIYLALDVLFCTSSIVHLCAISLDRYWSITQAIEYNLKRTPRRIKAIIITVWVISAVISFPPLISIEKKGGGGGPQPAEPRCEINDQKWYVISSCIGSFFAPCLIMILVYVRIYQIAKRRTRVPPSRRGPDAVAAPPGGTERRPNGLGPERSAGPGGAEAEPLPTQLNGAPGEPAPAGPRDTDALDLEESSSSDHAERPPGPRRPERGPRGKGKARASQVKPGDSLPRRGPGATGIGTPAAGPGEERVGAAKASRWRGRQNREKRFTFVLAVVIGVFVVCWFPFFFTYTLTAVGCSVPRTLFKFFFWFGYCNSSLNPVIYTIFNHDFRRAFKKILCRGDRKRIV
How it was run: as §1

[11] = tested on: Androgen (Testosterone) AR; conditions: at 10 µM, stronger effect = higher value
How it was run: as §1

[12] = molecular target: Beta-2 adrenergic receptor (Homo sapiens) (UniProt P07550); conditions: Adrenergic beta2, at 10 µM, stronger effect = higher value
How it was run: as §1

[13] = tested on: Bradykinin B1; conditions: at 10 µM, stronger effect = higher value
How it was run: as §1

[14] = tested on: Bradykinin B2; conditions: at 10 µM, stronger effect = higher value
How it was run: as §1

[15] = tested on: Calcium Channel L-Type; conditions: at 10 µM, stronger effect = higher value
How it was run: as §1

[16] = tested on: Calcium Channel N-Type; conditions: at 10 µM, stronger effect = higher value
How it was run: as §1

[17] = tested on: Cannabinoid CB1; conditions: at 10 µM, stronger effect = higher value
How it was run: as §1

[18] = molecular target: D(1A) dopamine receptor (Homo sapiens) (UniProt P21728); conditions: Dopamine D1, at 10 µM, stronger effect = higher value
How it was run: as §1

[19] = molecular target: D(3) dopamine receptor (Homo sapiens) (UniProt P35462); conditions: Dopamine D3, at 10 µM, stronger effect = higher value
D(3) dopamine receptor (Homo sapiens), sequence (P35462 whole entry, looked up): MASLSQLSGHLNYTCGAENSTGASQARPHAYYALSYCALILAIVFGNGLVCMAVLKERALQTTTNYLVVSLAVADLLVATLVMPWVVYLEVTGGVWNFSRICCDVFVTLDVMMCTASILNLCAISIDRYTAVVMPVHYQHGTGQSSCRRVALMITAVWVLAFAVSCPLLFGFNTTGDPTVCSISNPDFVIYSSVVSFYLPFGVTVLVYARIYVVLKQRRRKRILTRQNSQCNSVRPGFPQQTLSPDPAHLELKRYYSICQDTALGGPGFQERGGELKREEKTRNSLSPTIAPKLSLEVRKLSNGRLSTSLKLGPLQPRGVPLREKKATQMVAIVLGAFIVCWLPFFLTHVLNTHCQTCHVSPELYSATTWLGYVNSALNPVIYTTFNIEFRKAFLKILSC
How it was run: as §1

[20] = molecular target: Delta-type opioid receptor (Homo sapiens) (UniProt P41143); conditions: Opiate delat1 (OP1, DOP), at 10 µM, stronger effect = higher value
Delta-type opioid receptor (Homo sapiens), sequence (P41143 whole entry, looked up): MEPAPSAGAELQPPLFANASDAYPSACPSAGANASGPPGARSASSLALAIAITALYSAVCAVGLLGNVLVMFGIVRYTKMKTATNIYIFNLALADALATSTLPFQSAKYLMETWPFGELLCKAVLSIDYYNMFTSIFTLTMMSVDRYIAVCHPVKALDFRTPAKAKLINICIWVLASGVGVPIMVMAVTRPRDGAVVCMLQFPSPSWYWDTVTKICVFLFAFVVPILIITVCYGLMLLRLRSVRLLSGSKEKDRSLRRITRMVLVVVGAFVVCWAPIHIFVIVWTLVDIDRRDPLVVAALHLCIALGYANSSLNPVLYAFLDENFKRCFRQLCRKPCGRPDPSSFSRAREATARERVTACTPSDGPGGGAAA
How it was run: as §1

[21] = tested on: Dopamine D2S; conditions: at 10 µM, stronger effect = higher value
How it was run: as §1

[22] = tested on: Dopamine D4.2; conditions: at 10 µM, stronger effect = higher value
How it was run: as §1

[23] = tested on: Endothelin ETA; conditions: at 10 µM, stronger effect = higher value
How it was run: as §1

[24] = tested on: Endothelin ETB; conditions: at 10 µM, stronger effect = higher value
How it was run: as §1

[25] = tested on: Epidermal Growth Factor (EGF); conditions: at 10 µM, stronger effect = higher value
How it was run: as §1

[26] = molecular target: Estrogen receptor (Homo sapiens) (UniProt P03372); conditions: Estrogen Eralpha, at 10 µM, stronger effect = higher value
Estrogen receptor (Homo sapiens), sequence (P03372 whole entry, looked up): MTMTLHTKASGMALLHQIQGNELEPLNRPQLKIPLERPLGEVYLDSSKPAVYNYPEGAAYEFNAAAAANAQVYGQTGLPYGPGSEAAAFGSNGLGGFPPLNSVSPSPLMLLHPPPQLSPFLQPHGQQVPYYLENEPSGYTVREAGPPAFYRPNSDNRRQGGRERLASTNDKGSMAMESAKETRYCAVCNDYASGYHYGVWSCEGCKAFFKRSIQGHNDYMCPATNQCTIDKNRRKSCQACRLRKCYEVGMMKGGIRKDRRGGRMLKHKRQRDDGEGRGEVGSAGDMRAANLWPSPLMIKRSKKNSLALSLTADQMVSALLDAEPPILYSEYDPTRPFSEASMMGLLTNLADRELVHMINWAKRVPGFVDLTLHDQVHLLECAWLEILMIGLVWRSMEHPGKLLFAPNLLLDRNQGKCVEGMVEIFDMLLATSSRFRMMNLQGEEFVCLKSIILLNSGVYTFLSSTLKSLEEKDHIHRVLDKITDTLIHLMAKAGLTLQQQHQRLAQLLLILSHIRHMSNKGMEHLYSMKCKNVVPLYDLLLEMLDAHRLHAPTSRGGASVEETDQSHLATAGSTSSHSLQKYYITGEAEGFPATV
How it was run: as §1

[27] = tested on: GABAA; conditions: central, at 10 µM, stronger effect = higher value
How it was run: as §1

[28] = tested on: GABAB1A; conditions: at 10 µM, stronger effect = higher value
How it was run: as §1

[29] = molecular target: Glucocorticoid receptor (Homo sapiens) (UniProt P04150); conditions: at 10 µM, stronger effect = higher value
Glucocorticoid receptor (Homo sapiens), sequence (P04150 whole entry, looked up): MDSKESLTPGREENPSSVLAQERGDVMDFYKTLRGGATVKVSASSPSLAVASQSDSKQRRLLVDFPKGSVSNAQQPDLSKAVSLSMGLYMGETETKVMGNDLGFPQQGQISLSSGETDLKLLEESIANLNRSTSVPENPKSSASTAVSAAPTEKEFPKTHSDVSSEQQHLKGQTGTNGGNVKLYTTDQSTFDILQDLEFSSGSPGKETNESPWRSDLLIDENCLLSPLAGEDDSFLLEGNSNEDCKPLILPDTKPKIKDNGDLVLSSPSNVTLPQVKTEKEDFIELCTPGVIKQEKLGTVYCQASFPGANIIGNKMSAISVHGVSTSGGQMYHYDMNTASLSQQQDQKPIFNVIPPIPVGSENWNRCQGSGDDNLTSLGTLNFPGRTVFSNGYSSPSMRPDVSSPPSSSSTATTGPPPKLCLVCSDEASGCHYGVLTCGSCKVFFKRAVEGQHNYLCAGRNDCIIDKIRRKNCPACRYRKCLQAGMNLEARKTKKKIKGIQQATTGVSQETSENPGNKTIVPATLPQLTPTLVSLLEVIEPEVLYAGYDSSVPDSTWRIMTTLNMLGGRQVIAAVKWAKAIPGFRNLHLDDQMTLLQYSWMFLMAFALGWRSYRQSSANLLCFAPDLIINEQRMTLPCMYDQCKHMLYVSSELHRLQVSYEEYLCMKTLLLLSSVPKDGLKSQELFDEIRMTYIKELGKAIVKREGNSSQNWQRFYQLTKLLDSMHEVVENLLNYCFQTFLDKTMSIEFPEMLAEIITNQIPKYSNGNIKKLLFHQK
How it was run: as §1

[30] = tested on: Glutamate Kainate; conditions: at 10 µM, stronger effect = higher value
How it was run: as §1

[31] = tested on: Glutamate NMDA; conditions: at 10 µM, stronger effect = higher value
How it was run: as §1

[32] = tested on: Histamine H1; conditions: at 10 µM, stronger effect = higher value
How it was run: as §1

[33] = tested on: Histamine H2; conditions: at 10 µM, stronger effect = higher value
How it was run: as §1

[34] = tested on: Histamine H3; conditions: at 10 µM, stronger effect = higher value
How it was run: as §1

[35] = tested on: Imidazoline I2; conditions: central, at 10 µM, stronger effect = higher value
How it was run: as §1

[36] = tested on: Interleukin IL-1; conditions: at 10 µM, stronger effect = higher value
How it was run: as §1

[37] = molecular target: Kappa-type opioid receptor (Homo sapiens) (UniProt P41145); conditions: Opiate kappa (OP2, KOP), at 10 µM, stronger effect = higher value
How it was run: as §1

[38] = tested on: Leukotriene, Cysteinyl CysLT1; conditions: at 10 µM, stronger effect = higher value
How it was run: as §1

[39] = tested on: Melatonin MT1; conditions: at 10 µM, stronger effect = higher value
How it was run: as §1

[40] = molecular target: Muscarinic acetylcholine receptor M1 (Homo sapiens) (UniProt P11229); conditions: at 10 µM, stronger effect = higher value
How it was run: as §1

[41] = molecular target: Muscarinic acetylcholine receptor M2 (Homo sapiens) (UniProt P08172); conditions: at 10 µM, stronger effect = higher value
Muscarinic acetylcholine receptor M2 (Homo sapiens), sequence (P08172 whole entry, looked up): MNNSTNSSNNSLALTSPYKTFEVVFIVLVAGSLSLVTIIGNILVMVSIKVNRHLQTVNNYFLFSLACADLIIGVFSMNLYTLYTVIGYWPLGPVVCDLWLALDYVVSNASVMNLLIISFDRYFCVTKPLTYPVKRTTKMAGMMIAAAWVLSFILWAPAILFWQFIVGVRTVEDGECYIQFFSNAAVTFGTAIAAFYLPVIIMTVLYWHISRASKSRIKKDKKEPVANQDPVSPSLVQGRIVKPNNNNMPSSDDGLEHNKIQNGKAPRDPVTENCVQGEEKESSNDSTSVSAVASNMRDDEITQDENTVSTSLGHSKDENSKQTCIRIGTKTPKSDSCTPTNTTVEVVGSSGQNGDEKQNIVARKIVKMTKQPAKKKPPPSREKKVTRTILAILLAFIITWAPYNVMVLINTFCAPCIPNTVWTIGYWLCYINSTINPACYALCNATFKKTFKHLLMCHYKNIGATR
How it was run: as §1

[42] = molecular target: Muscarinic acetylcholine receptor M3 (Homo sapiens) (UniProt P20309); conditions: at 10 µM, stronger effect = higher value
Muscarinic acetylcholine receptor M3 (Homo sapiens), sequence (P20309 whole entry, looked up): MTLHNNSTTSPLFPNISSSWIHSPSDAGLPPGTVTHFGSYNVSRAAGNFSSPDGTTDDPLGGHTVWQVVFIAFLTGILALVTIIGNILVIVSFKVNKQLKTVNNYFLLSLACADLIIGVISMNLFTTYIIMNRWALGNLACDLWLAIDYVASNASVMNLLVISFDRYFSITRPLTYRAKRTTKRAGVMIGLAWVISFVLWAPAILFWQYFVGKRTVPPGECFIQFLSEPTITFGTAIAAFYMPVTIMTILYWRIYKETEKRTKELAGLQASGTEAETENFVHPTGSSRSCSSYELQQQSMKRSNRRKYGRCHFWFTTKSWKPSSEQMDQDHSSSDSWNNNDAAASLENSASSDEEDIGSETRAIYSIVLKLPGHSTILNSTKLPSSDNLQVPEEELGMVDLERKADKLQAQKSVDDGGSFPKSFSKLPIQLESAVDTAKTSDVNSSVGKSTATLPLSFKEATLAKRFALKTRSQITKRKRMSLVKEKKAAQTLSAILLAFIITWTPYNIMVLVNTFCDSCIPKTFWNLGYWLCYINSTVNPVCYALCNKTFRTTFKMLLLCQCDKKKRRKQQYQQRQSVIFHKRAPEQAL
How it was run: as §1

[43] = molecular target: Neuropeptide Y receptor type 1 (Homo sapiens) (UniProt P25929); conditions: Neuropeptide Y Y1, at 10 µM, stronger effect = higher value
How it was run: as §1

[44] = molecular target: Neuropeptide Y receptor type 2 (Homo sapiens) (UniProt P49146); conditions: Neuropeptide Y Y2, at 10 µM, stronger effect = higher value
Neuropeptide Y receptor type 2 (Homo sapiens), sequence (P49146 whole entry, looked up): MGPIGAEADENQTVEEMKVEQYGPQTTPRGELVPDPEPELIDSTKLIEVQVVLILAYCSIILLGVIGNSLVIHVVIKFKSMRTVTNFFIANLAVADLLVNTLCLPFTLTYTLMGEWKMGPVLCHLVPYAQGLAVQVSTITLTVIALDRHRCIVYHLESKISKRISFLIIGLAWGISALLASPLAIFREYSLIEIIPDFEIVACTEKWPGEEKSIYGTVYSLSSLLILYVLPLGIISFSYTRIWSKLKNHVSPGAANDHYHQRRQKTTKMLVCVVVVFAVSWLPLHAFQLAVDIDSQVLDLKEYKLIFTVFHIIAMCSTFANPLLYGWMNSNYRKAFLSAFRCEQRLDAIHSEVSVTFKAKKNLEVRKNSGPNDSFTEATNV
How it was run: as §1

[45] = tested on: Nicotinic Acetylcholine; conditions: at 10 µM, stronger effect = higher value
How it was run: as §1

[46] = tested on: Opiate mu (OP3, MOP); conditions: at 10 µM, stronger effect = higher value
How it was run: as §1

[47] = tested on: Phorbol Ester; conditions: at 10 µM, stronger effect = higher value
How it was run: as §1

[48] = molecular target: Platelet-activating factor receptor (Homo sapiens) (UniProt P25105); conditions: Platelet Activating Factor (PAF), at 10 µM, stronger effect = higher value
How it was run: as §1

[49] = tested on: Potassium Channel [KATP]; conditions: at 10 µM, stronger effect = higher value
How it was run: as §1

[50] = tested on: Prostanoid EP4; conditions: at 10 µM, stronger effect = higher value
How it was run: as §1

[51] = tested on: Purinergic P2X; conditions: at 10 µM, stronger effect = higher value
How it was run: as §1

[52] = tested on: Purinergic P2Y; conditions: at 10 µM, stronger effect = higher value
How it was run: as §1

[53] = tested on: Rolipram; conditions: at 10 µM, stronger effect = higher value
How it was run: as §1

[54] = tested on: Serotonin (5-Hydroxytryptamine) 5-HT3; conditions: at 10 µM, stronger effect = higher value
How it was run: as §1

[55] = tested on: Sigma 1; conditions: at 10 µM, stronger effect = higher value
How it was run: as §1

[56] = tested on: Tachykinin NK1; conditions: at 10 µM, stronger effect = higher value
How it was run: as §1

[57] = tested on: Thyroid Hormone; conditions: at 10 µM, stronger effect = higher value
How it was run: as §1

[58] = tested on: Transporter, Dopamine (DAT); conditions: at 10 µM, stronger effect = higher value
How it was run: as §1

[59] = tested on: Transporter, GABA; conditions: at 10 µM, stronger effect = higher value
How it was run: as §1

[60] = tested on: Transporter, Norepinephrine (NET); conditions: at 10 µM, stronger effect = higher value
How it was run: as §1

[61] = tested on: Transporter, Serotonin (5-Hydroxytryptamine); conditions: at 10 µM, stronger effect = higher value
How it was run: as §1

[62] = tested on: Voltage-dependent L-type calcium channel subunit beta-4 (Rattus norvegicus) + Pro-epidermal growth factor (Homo sapiens) + Estrogen receptor (Homo sapiens) + Glucocorticoid receptor (Homo sapiens) + 5-hydroxytryptamine receptor 1A (Homo sapiens) + Alpha-2A adrenergic receptor (Homo sapiens) + Adenosine receptor A3 (Homo sapiens) + Androgen receptor (Homo sapiens) + Muscarinic acetylcholine receptor M1 (Homo sapiens) + D(4) dopamine receptor (Homo sapiens) + Alpha-2A adrenergic receptor (Rattus norvegicus) + Sodium- and chloride-dependent GABA transporter 1 (Rattus norvegicus) + Endothelin receptor type B (Homo sapiens) + Histamine H2 receptor (Homo sapiens) + Endothelin-1 receptor (Homo sapiens) + Neuropeptide Y receptor type 1 (Homo sapiens) + B2 bradykinin receptor (Homo sapiens) + Sodium-dependent serotonin transporter (Homo sapiens) + Histamine H1 receptor (Homo sapiens) + Mu-type opioid receptor (Homo sapiens) + D(3) dopamine receptor (Homo sapiens) + Delta-type opioid receptor (Homo sapiens) + Kappa-type opioid receptor (Homo sapiens) + Glutamate receptor ionotropic, kainate 3 (Rattus norvegicus) + 5-hydroxytryptamine receptor 3A (Homo sapiens) + Melatonin receptor type 1A (Homo sapiens) + Neuropeptide Y receptor type 2 (Homo sapiens) + P2Y purinoceptor 1 (Rattus norvegicus) + Thyroid hormone receptor alpha (Rattus norvegicus) + Glutamate receptor ionotropic, NMDA 2B (Rattus norvegicus) + Sodium-dependent dopamine transporter (Homo sapiens) + Protein kinase C zeta type …; conditions: at 10 µM, stronger effect = higher value
How it was run: as §1

[63] = molecular target: Voltage-gated inwardly rectifying potassium channel KCNH2 (Homo sapiens) (UniProt Q12809); conditions: Potassium Channel hERG, at 10 µM, stronger effect = higher value
How it was run: as §1

SMILES: Cc1ccc(Cc2c(C)nc3nc(SCC(=O)NCCN4CCNCC4)nn3c2C)cc1
- inhibition of radioligand binding [1]: 15% (inactive)
- inhibition of radioligand binding [2]: 21% (inactive)
- inhibition of radioligand binding [3]: 9% (inactive)
- inhibition of radioligand binding [4]: -2% (inactive)
- inhibition of radioligand binding [5]: 2% (inactive)
- inhibition of radioligand binding [6]: 27% (inactive)
- inhibition of radioligand binding [7]: 63%
- inhibition of radioligand binding [8]: 60%
- inhibition of radioligand binding [9]: -2% (inactive)
- inhibition of radioligand binding [10]: 16% (inactive)
- inhibition of radioligand binding [11]: 7% (inactive)
- inhibition of radioligand binding [12]: 14% (inactive)
- inhibition of radioligand binding [13]: 5% (inactive)
- inhibition of radioligand binding [14]: -4% (inactive)
- inhibition of radioligand binding ([15]; Benzothiazepine site): 11% (inactive)
- inhibition of radioligand binding ([15]; Dihydropyridine site): 3% (inactive)
- inhibition of radioligand binding [16]: 5% (inactive)
- inhibition of radioligand binding [17]: 9% (inactive)
- inhibition of radioligand binding [18]: 6% (inactive)
- inhibition of radioligand binding [19]: 0% (inactive)
- inhibition of radioligand binding [20]: -3% (inactive)
- inhibition of radioligand binding [21]: 5% (inactive)
- inhibition of radioligand binding [22]: -1% (inactive)
- inhibition of radioligand binding [23]: -5% (inactive)
- inhibition of radioligand binding [24]: -1% (inactive)
- inhibition of radioligand binding [25]: 7% (inactive)
- inhibition of radioligand binding [26]: -4% (inactive)
- inhibition of radioligand binding ([27]; Flunitrazepam site): 19% (inactive)
- inhibition of radioligand binding ([27]; Muscimol site): 26% (inactive)
- inhibition of radioligand binding [28]: 7% (inactive)
- inhibition of radioligand binding [29]: 17% (inactive)
- inhibition of radioligand binding [30]: 16% (inactive)
- inhibition of radioligand binding ([31]; Glycine site): 10% (inactive)
- inhibition of radioligand binding ([31]; Phencyclidine site): 12% (inactive)
- inhibition of radioligand binding ([31]; agonist site): 3% (inactive)
- inhibition of radioligand binding [32]: 24% (inactive)
- inhibition of radioligand binding [33]: 6% (inactive)
- inhibition of radioligand binding [34]: 9% (inactive)
- inhibition of radioligand binding [35]: 31% (inactive)
- inhibition of radioligand binding [36]: 13% (inactive)
- inhibition of radioligand binding [37]: 18% (inactive)
- inhibition of radioligand binding [38]: -7% (inactive)
- inhibition of radioligand binding [39]: 3% (inactive)
- inhibition of radioligand binding [40]: 42% (inactive)
- inhibition of radioligand binding [41]: 49% (inactive)
- inhibition of radioligand binding [42]: 54%
- inhibition of radioligand binding [43]: 0% (inactive)
- inhibition of radioligand binding [44]: -3% (inactive)
- inhibition of radioligand binding [45]: 1% (inactive)
- inhibition of radioligand binding [46]: 11% (inactive)
- inhibition of radioligand binding [47]: -1% (inactive)
- inhibition of radioligand binding [48]: 3% (inactive)
- inhibition of radioligand binding [49]: -11% (inactive)
- inhibition of radioligand binding [50]: 1% (inactive)
- inhibition of radioligand binding [51]: 6% (inactive)
- inhibition of radioligand binding [52]: 3% (inactive)
- inhibition of radioligand binding [53]: 1% (inactive)
- inhibition of radioligand binding [54]: -4% (inactive)
- inhibition of radioligand binding [55]: 12% (inactive)
- inhibition of radioligand binding [56]: 24% (inactive)
- inhibition of radioligand binding [57]: 5% (inactive)
- inhibition of radioligand binding [58]: 62%
- inhibition of radioligand binding [59]: 2% (inactive)
- inhibition of radioligand binding [60]: 17% (inactive)
- inhibition of radioligand binding [61]: 16% (inactive)
- inhibition of radioligand binding [62]: 1% (inactive)
- inhibition of radioligand binding [63]: 13% (inactive)
